Reference: ChEMBL document CHEMBL1146543, “New antimycobacterial and antimalarial 8,9-secokaurane diterpenes from Croton kongensis” (J Nat Prod, 2003)
Converted amounts (≈) assume the structure as drawn.

Columns and labels:
[1] = tested on: Mycobacterium tuberculosis; test: Antimycobacterial activity against Mycobacterium tuberculosis H37Ra by Microplate Alamar Blue Assay; assay type: functional
Outline: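 Microplate Alamar Blue assay with MIC as the endpoint; isoniazid and kanamycin sulfate were run as reference drugs.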

KB = test: Cytotoxicity against human KB cells; assay type: functional, cell-based
Outline: (§1)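 Colorimetric cytotoxicity assay run on Vero, KB and BC cell lines, with ellipticine as the reference compound. The result is reported as IC50.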

[2] = Cytotoxicity against human BC cells; assay type: functional, cell-based; outline: as §1
Vero = test: Cytotoxicity against african green monkey Vero cells; assay type: cell-based; settings: Chlorocebus sabaeus; outline: as §1
Plasmodium falciparum = test: Antimalarial activity against multidrug-resistant Plasmodium falciparum K1 by [3H]hypoxanthine uptake; assay type: functional, organism-based
Outline: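 Parasites kept in continuous in vitro culture (Trager–Jensen method); microculture radioisotope assay with growth read as [3H]-hypoxanthine uptake.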

With `NC[C@H]1O[C@H](O[C@H]2[C@H](O)[C@@H](O[C@H]3O[C@H](CO)[C@@H](O)[C@H](N)[C@H]3O)[C@H](N)C[C@@H]2N)[C@H](O)[C@@H](O)[C@@H]1O.O=S(=O)(O)O` [KANAMYCIN SULFATE] the MIC [1] was 2 µg/mL.
Compound `Cc1c2ccncc2c(C)c2c1[nH]c1ccccc12` [ELLIPTECINE] has an IC50 (KB) of 0.2 µg/mL (≈ 0.812 µM), an IC50 [2] of 0.2 µg/mL (≈ 0.812 µM) and an IC50 (Vero) of 0.2 µg/mL (≈ 0.812 µM).
In the case of `C[C@@H]1CC[C@H]2[C@@H](C)C(=O)O[C@@H]3O[C@@]4(C)CC[C@@H]1[C@]32OO4` [ARTEMISININ], the IC50 (Plasmodium falciparum) is reported as 0.001 µg/mL (≈ 0.00354 µM).
